For 1 compound, Activity, Inhibitory index and IC50 results are on record in ChEMBL document CHEMBL1125813, “Preparation and anti-HIV activities of aurintricarboxylic acid fractions and analogues: direct correlation of antiviral potency with molecular weight” (J Med Chem, 1991).

Molecules are shown by their SMILES. Converted amounts (≈) assume the structure as drawn. “And” between values parts separate entries of the source, which are not always exact repeats. Equal values may be shown once.

The nature of assay [1]: Compound was tested for percent of OKT4A positive cells stained with normal mouse IgG-FITC at a concentration of 0.8 ug/ml. Type of assay: functional. A digest of the protocol: (§1)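 MT-4 cells, 200 000 in 100 µL PBS, exposed to compound for 10–20 s at 20 °C, then stained with anti-OKT4A-FITC for 20 min at 4 °C. Cells washed, fixed in 0.37% formaldehyde and analysed by cytofluorometry. Positive cells are those brighter than control cells stained with normal mouse IgG-FITC, which monitors nonspecific labelling.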

Assay [2] deals with MT4. Briefly: Inhibitory index for OKT4A mAb binding inhibition in MT-4 cells was determined at a concentration of 4 ug/ml. It is filed as functional, Homo sapiens. A digest of the protocol:
(§2)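 MT-4 cells, 200 000 in 100 µL PBS, exposed to compound for 10–20 s at 20 °C, stained with anti-OKT4A-FITC for 20 min at 4 °C, washed, formaldehyde-fixed and read by flow cytometry. Index = 1 − (MF with compound − MF IgG-FITC control)/(MF OKT4A only − MF IgG-FITC control), from mean fluorescence intensity.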

A short description of assay [3]: Compound was tested for percent of OKT4A positive cells stained with normal mouse IgG-FITC at a concentration of 4 ug/mL. Type of assay: functional. In short, it runs like this:
as §1

Assay [4] in a line: Compound was tested for percent of OKT4A positive cells stained with normal mouse IgG-FITC at a concentration of 0.16 ug/ml. Type of assay: functional. In short, it runs like this:
as §1

In assay [5] the test system is MT-4 (human). Briefly: Inhibitory index of HIV-1 binding to MT-4 cells was determined at a concentration of 25 ug/mL.
For assay [6], the system named is MT4. Briefly: Inhibitory index for OKT4A mAb binding inhibition in MT-4 cells was determined at a concentration of 100 ug/ml. Type of assay: functional, Homo sapiens. In short, it runs like this: as §2
A short description of assay [7]: Compound was tested for percent of OKT4A positive cells stained with normal mouse IgG-FITC at a concentration of 20 ug/ml. Type of assay: functional. A digest of the protocol:
as §1

A short description of assay [8]: Compound was tested for percent of OKT4A positive cells stained with normal mouse IgG-FITC at a concentration of 100 ug/ml. It is filed as functional. A digest of the protocol:
as §1

The subject of assay [9] is HuT78. Briefly: Compound was tested for reduce the number of gaint cells in HIV-1 infected HUT-78 cells cocultured with MOLT -4 cells. It is filed as functional, cell-based, Homo sapiens. A digest of the protocol:
(§3)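 HUT-78 cells persistently infected with HIV-1 or HIV-2 cocultured with uninfected MOLT-4 (CD4+) cells alongside compound. Syncytium formation and bystander-cell destruction assessed by flow cytometry. IC50 taken as the concentration cutting giant-cell number by 50%.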

Assay [10] has as its system CCRF-CEM. Briefly: Inhibitory concentration for cytopathicity of HIV-1 (HTLV-111B) in CEM cells. It is filed as functional, cell-based, Homo sapiens. A digest of the protocol: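 CEM cells infected with HIV-1 (HTLV-IIIB) and cultured with compound. Protection from cytopathicity measured by XTT tetrazolium viability assay. IC50 is the concentration giving 50% inhibition. Means of two to four experiments.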
In general terms: Protection from cytopathic effect is a common read-out in antiviral testing.

The test system of assay [11] is MT4. Briefly: Inhibitory index for OKT4A mAb binding inhibition in MT-4 cells was determined at a concentration of 20 ug/ml. It is filed as functional, Homo sapiens. In short, it runs like this: as §2
Assay [12] relates to MT4. Put plainly: Inhibitory concentration for cytopathicity of HIV-1 (HTLV-111B) in MT-4 cells. It is filed as functional, cell-based, Homo sapiens. A digest of the protocol: (§4)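 MT-4 cells infected with HIV-1 (HTLV-IIIB) or HIV-2 (LAV-2ROD) at 100–500-fold the dose infecting 50% of cells, then cultured with compound. Protection from cytopathicity gives the IC50 (50% inhibitory concentration). Means of at least three experiments.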

Assay [13] relates to MT4. Briefly: Inhibitory concentration for cytopathicity of HIV-2 (LAV-2ROD) in MT-4 cells. Type of assay: functional, cell-based, Homo sapiens. In short, it runs like this:
as §4

Assay [14] has as its system MT4. Put plainly: Inhibitory index for OKT4A mAb binding inhibition in MT-4 cells was determined at a concentration of 0.16 ug/ml. It is filed as functional, Homo sapiens. A digest of the protocol: as §2
Assay [15] concerns MT4. Briefly: Inhibitory index for OKT4A mAb binding inhibition in MT-4 cells was determined at a concentration of 0.8 ug/ml. Type of assay: functional, Homo sapiens. A digest of the protocol:
as §2

Assay [16] deals with MT4. Put plainly: Inhibitory concentration for cell viability in mock-infected MT-4 cells. Type of assay: functional, cell-based. Particulars: Homo sapiens. A digest of the protocol:
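MT-4 cells mock-infected and cultured with compound. Viability measured by MTT tetrazolium colorimetric read-out. Value is the 50% cytotoxic concentration. MT-4 data are means of at least three experiments.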

Assay [17] deals with HuT78. Put plainly: Compound was tested for reduce the number of gaint cells in HIV-2 infected HUT-78 cells cocultured with MOLT -4 cells. Type of assay: functional, cell-based, Homo sapiens. A digest of the protocol: as §3

As a reminder, the IC50 is the concentration needed to halve the response being measured. `O=C(O)C1=CC(=C(c2ccc(O)c(C(=O)O)c2)c2ccc(O)c(C(=O)O)c2)C=CC1=O` [AURINTRICARBOXYLIC ACID]: the Activity was 99.2 in [1]; 0.91 in assay [2]; 9.2 in assay [3]; 99.5 in assay [4]; 0.97 in assay [6]; 1.8 in assay [7]. Also, the Activity in [8] is given as 2.7; in [11] it was 0.98; in assay [14] it was 0; in assay [15], 0.26. The Inhibitory index in assay [5] is given as 0.99. The concentration for half-maximal inhibition (IC50) in assay [9] is 4 µg/mL (≈ 9.47 µM); in assay [10] (Homo sapiens, CCRF-CEM, read-out: IC50), 2.1 µg/mL (≈ 4.97 µM); in assay [10] (ccrf-cem), 1.2 µg/mL (≈ 2.84 µM); in assay [12], 1.1 µg/mL and 0.5 µg/mL; in assay [13] (Homo sapiens, MT4, read-out: IC50) it was 0.85 µg/mL (≈ 2.01 µM); in [13] (mt4), 1.3 µg/mL (≈ 3.08 µM). Besides, the concentration for half-maximal inhibition (IC50) in [16] was found to be 280 µg/mL (≈ 663 µM); in assay [17] (Homo sapiens, HuT78, read-out: IC50), 4 µg/mL (≈ 9.47 µM); in assay [17] (hut78), 4 µg/mL (≈ 9.47 µM).
